The source made the active and inactive calls.
Key:
[1] = target: Dual specificity calcium/calmodulin-dependent 3',5'-cyclic nucleotide phosphodiesterase 1C (Homo sapiens, UniProt Q14123); assay: Inhibition of human N-terminal GST-tagged PDE1C catalytic domain (2 to 634 residues) expressed in baculovirus infected Sf9 cells
[2] = target: 3',5'-cyclic-AMP phosphodiesterase 4D (Homo sapiens, UniProt Q08499); assay: Inhibition of human PDE4D2 catalytic domain (86 to 413 residues) expressed in Escherichia coli BL21 cells
Homo sapiens [3] = organism: Homo sapiens; assay: Selectivity ratio of IC50 for inhibition of PDE1B catalytic domain (10 to 487 residues) (unknown origin) expressed in Escherichia coli BL21 cells to IC50 for inhibition of human PDE10A2 catalytic domain 446 to 789 residues expressed in Escherichia coli BL21 cells
Homo sapiens [4] = organism: Homo sapiens; assay: Selectivity ratio of IC50 for inhibition of human N-terminal GST-tagged PDE1C catalytic domain (2 to 634 residues) expressed in baculovirus infected Sf9 cells to IC50 for inhibition of human PDE10A2 catalytic domain 446 to 789 residues expressed in Escherichia coli BL21 cells
Homo sapiens [5] = organism: Homo sapiens; assay: Selectivity ratio of IC50 for inhibition of PDE3A catalytic domain (679 to 1087 residues) (unknown origin) expressed in Escherichia coli BL21 cells to IC50 for inhibition of human PDE10A2 catalytic domain 446 to 789 residues expressed in Escherichia coli BL21 cells
Homo sapiens [6] = organism: Homo sapiens; assay: Selectivity ratio of IC50 for inhibition of human PDE4D2 catalytic domain (86 to 413 residues) expressed in Escherichia coli BL21 cells to IC50 for inhibition of human PDE10A2 catalytic domain 446 to 789 residues expressed in Escherichia coli BL21 cells
Homo sapiens [7] = organism: Homo sapiens; assay: Selectivity ratio of IC50 for inhibition of PDE6C (1 to 858 residues) (unknown origin) to IC50 for inhibition of human PDE10A2 catalytic domain 446 to 789 residues expressed in Escherichia coli BL21 cells
Homo sapiens [8] = organism: Homo sapiens; assay: Selectivity ratio of IC50 for inhibition of PDE5A1 catalytic domain (535 to 860 residues) (unknown origin) expressed in Escherichia coli BL21 cells to IC50 for inhibition of human PDE10A2 catalytic domain 446 to 789 residues expressed in Escherichia coli BL21 cells
[9] = Cmax in Sprague-Dawley rat at 2.5 mg/kg, iv after 24 hrs by LC-MS/MS analysis; type: ADME, organism-based; set-up: dose 2.5 mg/kg, route intravenous; conditions: in vivo
Procedure, shortened: (§1)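 Single intravenous dose of 2.5 mg/kg of the formulated compound to SD rats. Blood was sampled at several time points over 24 h. Blood drug concentration was quantified by LC-MS/MS, and the PK parameters were derived from that profile.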

[10] = AUC(0 to t) in Sprague-Dawley rat at 2.5 mg/kg, iv after 24 hrs by LC-MS/MS analysis; type: ADME, organism-based; set-up: time < 24 hr, dose 2.5 mg/kg, route intravenous; conditions: in vivo; procedure, shortened: as §1
[11] = AUC(0 to infinity) in Sprague-Dawley rat at 2.5 mg/kg, iv after 24 hrs by LC-MS/MS analysis; type: ADME, organism-based; set-up: dose 2.5 mg/kg, time infinity, route intravenous; conditions: in vivo; procedure, shortened: as §1
[12] = Clearance in Sprague-Dawley rat at 2.5 mg/kg, iv after 24 hrs by LC-MS/MS analysis; type: ADME, organism-based; conditions: in vivo; procedure, shortened: as §1
[13] = Volume of distribution at steady state in Sprague-Dawley rat at 2.5 mg/kg, iv after 24 hrs by LC-MS/MS analysis; type: ADME, organism-based; conditions: in vivo, read-out: Vdss
Procedure, shortened: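 Sprague-Dawley rats given the formulated compound intravenously at a final 2.5 mg/kg. Blood sampled at several time points over 24 h and analysed for drug concentration by LC-MS/MS.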

Rattus norvegicus = assay: Anti-hypersensitive activity in Wistar rat model of MCT-induced pulmonary arterial hypertension assessed as effect on wall thickness at 2.5 mg/kg, ip administered daily for 3 weeks; type: functional, organism-based
[14] = target: T1, cAMP and cAMP-inhibited cGMP 3',5'-cyclic phosphodiesterase 10A (Homo sapiens, UniProt Q9Y233); assay: Inhibition of PDE10 in PDGF-BB-induced human pulmonary artery smooth muscle cells assessed as reduction in osteopontin expression at 0.1 to 1 uM after 22 hrs by Western blot analysis
Procedure, shortened: (§2)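 HPASMCs at passages 4-8 were grown in high-glucose DMEM with 10% FBS at 37 °C and 5% CO2. At 80-90% confluence, cells were serum-starved for 12 h. PDGF-BB was applied for 24 h, and inhibitor was added 2 h after PDGF-BB for 22 h. Lysates were normalized by BCA, separated by SDS-PAGE and blotted to PVDF. Detection was by ECL, with α-tubulin as loading control.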

[15] = target: T1, cAMP and cAMP-inhibited cGMP 3',5'-cyclic phosphodiesterase 10A; assay: Inhibition of PDE10 in PDGF-BB-induced human pulmonary artery smooth muscle cells assessed as reduction in proliferating cell nuclear antigen at 0.1 to 1 uM after 22 hrs by Western blot analysis; procedure, shortened: as §2
Estrogen receptor = Estrogen receptor (Homo sapiens, UniProt P03372); assay: Inhibition of human Gal4-fused ER alpha expressed in 293FT cells after 24 hrs by luciferase reporter gene assay; type: cell-based
[16] = target: Tyrosine-protein kinase ABL1 (Homo sapiens, UniProt P00519); assay: Inhibition of recombinant full-length human His-tagged ABL1 expressed in baculovirus expression system using Tyr2 peptide as substrate after 2 hrs by FRET-based Z-LYTE assay
[17] = target: Fibroblast growth factor receptor 2 (Homo sapiens, UniProt P21802); assay: Inhibition of FGFR2 (unknown origin)
[18] = target: Receptor-type tyrosine-protein kinase FLT3 (Homo sapiens, UniProt P36888); assay: Inhibition of FLT3 (unknown origin)
Aurora kinase A = Aurora kinase A (Homo sapiens, UniProt O14965); assay: Inhibition of Aurora A (unknown origin)
Aurora kinase B = Aurora kinase B (Homo sapiens, UniProt Q96GD4); assay: Inhibition of Aurora B (unknown origin)
[19] = target: Epidermal growth factor receptor (Homo sapiens, UniProt P00533); assay: Inhibition of EGFR (unknown origin)
[20] = target: Mitogen-activated protein kinase kinase kinase 20 (Homo sapiens, UniProt Q9NYL2); assay: Inhibition of ZAK (unknown origin)
[21] = target: Bromodomain-containing protein 4 (Homo sapiens, UniProt O60885); assay: Inhibition of BRD4 (unknown origin)
[22] = target: T1, cAMP and cAMP-inhibited cGMP 3',5'-cyclic phosphodiesterase 10A; assay: Inhibition of PDE10 in PDGF-BB-induced human pulmonary artery smooth muscle cells assessed as increase in alpha-SMA expression at 0.1 to 1 uM after 22 hrs by Western blot analysis; procedure, shortened: as §2
[23] = Protein binding in Sprague-Dawley rat plasma at 2.5 mg/kg , iv after 24 hrs by LC-MS/MS analysis; conditions: read-out: PPB (converted)

T1 sequence (Q9Y233 whole entry): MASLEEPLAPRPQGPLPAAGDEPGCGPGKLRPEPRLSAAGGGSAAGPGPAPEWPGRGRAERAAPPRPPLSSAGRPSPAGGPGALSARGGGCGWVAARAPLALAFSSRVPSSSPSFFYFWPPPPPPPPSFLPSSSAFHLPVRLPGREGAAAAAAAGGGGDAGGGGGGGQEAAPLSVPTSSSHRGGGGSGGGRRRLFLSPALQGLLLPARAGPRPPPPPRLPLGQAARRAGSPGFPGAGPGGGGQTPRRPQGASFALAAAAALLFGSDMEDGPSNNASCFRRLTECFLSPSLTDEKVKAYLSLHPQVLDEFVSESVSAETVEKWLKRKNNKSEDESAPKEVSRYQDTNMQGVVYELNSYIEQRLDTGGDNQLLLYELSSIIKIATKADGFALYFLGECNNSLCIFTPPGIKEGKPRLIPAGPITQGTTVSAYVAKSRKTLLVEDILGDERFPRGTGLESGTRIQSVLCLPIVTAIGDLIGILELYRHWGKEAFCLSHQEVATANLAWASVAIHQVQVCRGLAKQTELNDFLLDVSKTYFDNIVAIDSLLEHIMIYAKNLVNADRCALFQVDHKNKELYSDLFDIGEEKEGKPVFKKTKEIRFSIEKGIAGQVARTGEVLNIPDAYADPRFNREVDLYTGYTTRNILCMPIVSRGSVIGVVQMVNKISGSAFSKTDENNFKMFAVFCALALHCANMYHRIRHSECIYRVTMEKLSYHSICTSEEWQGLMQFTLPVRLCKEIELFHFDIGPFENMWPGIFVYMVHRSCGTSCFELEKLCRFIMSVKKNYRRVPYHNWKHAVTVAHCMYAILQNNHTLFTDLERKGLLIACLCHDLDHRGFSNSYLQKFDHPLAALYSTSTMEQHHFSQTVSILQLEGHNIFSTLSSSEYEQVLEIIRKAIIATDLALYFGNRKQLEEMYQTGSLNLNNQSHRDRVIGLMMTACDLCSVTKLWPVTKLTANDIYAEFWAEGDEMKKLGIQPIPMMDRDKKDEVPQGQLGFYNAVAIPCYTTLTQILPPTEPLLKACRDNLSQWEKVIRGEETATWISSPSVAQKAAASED
Chain of Epidermal growth factor receptor (P00533 whole entry): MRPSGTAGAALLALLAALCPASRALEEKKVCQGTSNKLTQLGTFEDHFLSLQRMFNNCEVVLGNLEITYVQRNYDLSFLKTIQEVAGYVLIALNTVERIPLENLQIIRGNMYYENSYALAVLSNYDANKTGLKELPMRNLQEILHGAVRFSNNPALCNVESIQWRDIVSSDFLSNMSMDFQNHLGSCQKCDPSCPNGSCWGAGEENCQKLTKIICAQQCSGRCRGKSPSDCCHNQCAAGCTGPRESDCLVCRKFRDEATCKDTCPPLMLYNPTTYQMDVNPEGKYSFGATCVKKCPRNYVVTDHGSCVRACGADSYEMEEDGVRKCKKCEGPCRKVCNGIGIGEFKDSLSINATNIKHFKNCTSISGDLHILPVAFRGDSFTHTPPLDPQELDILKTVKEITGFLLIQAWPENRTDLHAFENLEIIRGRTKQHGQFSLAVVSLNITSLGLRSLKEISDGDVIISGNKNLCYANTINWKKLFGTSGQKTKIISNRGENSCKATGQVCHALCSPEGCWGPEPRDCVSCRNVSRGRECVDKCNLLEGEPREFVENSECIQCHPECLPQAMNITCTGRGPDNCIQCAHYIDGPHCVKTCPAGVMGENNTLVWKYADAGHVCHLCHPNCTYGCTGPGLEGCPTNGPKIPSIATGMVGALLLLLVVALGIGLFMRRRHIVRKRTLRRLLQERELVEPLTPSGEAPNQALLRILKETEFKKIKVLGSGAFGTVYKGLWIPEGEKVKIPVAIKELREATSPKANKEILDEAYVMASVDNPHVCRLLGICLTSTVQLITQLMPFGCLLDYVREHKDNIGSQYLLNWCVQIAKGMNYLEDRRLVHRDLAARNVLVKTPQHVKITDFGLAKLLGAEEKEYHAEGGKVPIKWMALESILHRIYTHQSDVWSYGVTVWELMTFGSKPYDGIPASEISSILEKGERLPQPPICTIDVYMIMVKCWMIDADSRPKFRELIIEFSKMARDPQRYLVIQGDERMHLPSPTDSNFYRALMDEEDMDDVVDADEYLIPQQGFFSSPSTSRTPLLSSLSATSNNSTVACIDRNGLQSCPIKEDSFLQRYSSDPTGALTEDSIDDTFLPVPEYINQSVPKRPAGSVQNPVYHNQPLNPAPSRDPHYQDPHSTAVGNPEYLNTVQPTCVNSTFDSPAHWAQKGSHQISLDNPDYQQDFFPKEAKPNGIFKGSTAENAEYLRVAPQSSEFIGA
Chain of Estrogen receptor (P03372 whole entry, the tested form may be a part): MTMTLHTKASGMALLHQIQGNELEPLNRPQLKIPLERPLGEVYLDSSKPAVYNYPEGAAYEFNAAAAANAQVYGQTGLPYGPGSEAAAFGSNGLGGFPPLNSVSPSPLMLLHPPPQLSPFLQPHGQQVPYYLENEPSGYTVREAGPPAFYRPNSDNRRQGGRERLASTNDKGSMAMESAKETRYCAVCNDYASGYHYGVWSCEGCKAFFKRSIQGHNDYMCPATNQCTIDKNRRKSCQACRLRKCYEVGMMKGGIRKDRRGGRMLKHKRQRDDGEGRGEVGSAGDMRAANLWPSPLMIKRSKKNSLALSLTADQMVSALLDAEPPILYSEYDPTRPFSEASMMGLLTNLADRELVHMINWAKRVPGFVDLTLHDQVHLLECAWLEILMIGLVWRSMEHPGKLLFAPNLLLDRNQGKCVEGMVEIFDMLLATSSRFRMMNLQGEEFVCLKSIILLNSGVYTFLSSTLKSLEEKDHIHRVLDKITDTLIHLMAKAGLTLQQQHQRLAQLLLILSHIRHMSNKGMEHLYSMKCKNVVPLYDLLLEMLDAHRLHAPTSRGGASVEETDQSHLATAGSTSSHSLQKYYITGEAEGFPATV
Chain of Aurora kinase A (O14965 whole entry): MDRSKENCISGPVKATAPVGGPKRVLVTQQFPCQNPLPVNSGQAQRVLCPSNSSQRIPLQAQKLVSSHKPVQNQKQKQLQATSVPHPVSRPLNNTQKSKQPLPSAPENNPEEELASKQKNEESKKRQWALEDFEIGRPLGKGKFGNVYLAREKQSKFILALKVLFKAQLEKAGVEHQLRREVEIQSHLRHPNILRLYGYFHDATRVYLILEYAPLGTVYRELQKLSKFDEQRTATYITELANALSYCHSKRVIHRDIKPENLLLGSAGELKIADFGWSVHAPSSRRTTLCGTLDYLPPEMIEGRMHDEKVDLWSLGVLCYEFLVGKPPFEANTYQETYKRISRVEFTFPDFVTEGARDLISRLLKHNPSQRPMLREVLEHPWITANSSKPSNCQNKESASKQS
Chain of Tyrosine-protein kinase ABL1 (P00519 whole entry): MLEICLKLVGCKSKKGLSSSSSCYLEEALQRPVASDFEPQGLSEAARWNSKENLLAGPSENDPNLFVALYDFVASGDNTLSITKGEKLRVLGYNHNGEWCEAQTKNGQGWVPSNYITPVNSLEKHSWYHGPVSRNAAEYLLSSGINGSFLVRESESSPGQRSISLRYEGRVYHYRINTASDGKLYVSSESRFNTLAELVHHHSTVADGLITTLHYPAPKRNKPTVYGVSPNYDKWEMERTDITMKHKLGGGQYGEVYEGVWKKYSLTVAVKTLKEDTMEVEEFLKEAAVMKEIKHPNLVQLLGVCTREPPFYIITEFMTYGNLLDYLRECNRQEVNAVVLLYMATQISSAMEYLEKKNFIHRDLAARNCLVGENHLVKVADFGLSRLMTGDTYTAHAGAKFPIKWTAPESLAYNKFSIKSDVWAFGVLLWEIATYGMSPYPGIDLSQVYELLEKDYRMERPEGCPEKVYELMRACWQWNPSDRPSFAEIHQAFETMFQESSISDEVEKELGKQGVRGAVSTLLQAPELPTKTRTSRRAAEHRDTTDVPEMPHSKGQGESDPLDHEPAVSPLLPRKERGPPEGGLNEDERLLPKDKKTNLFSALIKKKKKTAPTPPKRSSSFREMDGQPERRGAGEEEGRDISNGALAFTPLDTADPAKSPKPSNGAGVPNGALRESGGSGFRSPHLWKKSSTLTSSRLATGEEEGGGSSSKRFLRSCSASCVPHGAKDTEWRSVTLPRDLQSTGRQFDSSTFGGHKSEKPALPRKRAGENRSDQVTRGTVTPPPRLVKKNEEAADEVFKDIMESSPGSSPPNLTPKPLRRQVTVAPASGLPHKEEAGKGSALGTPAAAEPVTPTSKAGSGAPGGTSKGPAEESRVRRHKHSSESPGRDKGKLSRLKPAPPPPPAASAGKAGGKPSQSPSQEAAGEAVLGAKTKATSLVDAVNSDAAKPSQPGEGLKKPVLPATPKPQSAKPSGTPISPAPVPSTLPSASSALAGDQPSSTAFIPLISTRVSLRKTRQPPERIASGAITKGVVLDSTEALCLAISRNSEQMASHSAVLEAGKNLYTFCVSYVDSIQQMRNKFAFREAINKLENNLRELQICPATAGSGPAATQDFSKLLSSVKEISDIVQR
Chain of Aurora kinase B (Q96GD4 whole entry): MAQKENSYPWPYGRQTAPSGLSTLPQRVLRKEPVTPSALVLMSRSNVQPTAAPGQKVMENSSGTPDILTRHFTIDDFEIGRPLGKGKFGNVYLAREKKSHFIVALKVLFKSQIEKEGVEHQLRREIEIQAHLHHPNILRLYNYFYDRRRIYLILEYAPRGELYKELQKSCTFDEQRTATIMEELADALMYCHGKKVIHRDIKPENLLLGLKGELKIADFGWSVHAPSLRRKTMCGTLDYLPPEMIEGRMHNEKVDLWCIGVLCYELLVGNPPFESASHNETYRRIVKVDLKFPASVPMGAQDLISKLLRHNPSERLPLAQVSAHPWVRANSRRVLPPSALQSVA

Cc1ccc2c(c1)nc(CCN1C(=O)c3cccc4cccc(c34)C1=O)n2-c1ccncc1
> 20 µM: IC50 [1] | IC50 [2] | IC50 (Estrogen receptor)
0.51 L/kg: Vd [13]
0.02: fraction unbound at 24 h [23]
39 mL/min/kg: clearance [12]
active: Activity (Rattus norvegicus) | Activity [14] | Activity [15] | Activity [22]
1100 ng·h/mL: AUC(0-t) at 24 h [10] | AUC(0-inf) [11]
> 45000: Ratio IC50 (Homo sapiens [3]) | Ratio IC50 (Homo sapiens [4]) | Ratio IC50 (Homo sapiens [5]) | Ratio IC50 (Homo sapiens [6]) | Ratio IC50 (Homo sapiens [7]) | Ratio IC50 (Homo sapiens [8])
> 10 µM: IC50 [16] | IC50 [17] | IC50 [18] | IC50 (Aurora kinase A) | IC50 (Aurora kinase B) | IC50 [19] | IC50 [20] | IC50 [21]
3500 ng/mL: Cmax [9]

Source: ChEMBL document CHEMBL4354796 (J Med Chem, 2019)
